The record followed here is PubChem BioAssay.

The source made the active and inactive calls.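 The calls were made as follows, unless noted: active = growth inhibition above 25% in both replicates, a cutoff set 3 SD above the mean; inconclusive = above 25% in only one replicate; inactive = the rest.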

One assay can be described thus: OD615 S. cerevisiae growth inhibition, permissive medium, pilot counter-assay, permissive growth control for S. cerevisiae lifespan shortening project (AID 705). The note with it: OD615, 24 h, at 10 µM, active compounds read high. Summed up:
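System – S. cerevisiae with engineered DeaD lifespan system · Buffer or medium – SC raffinose/galactose permissive medium · Schedule – cells pre-grown 4 h, then 24 h compound exposure, 30 °C humidified · Technique – culture turbidity as optical density at 615 nm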
In the case of `Cn1c2ccc(CC(=O)O)cc2c2cc(CC(=O)O)ccc21`, the growth inhibition is 1.85% (inactive).
On the same count and under the same terms, for `CS(=O)(=O)N1CCN(c2nc(-c3ccccc3)cs2)CC1` the value was 10.1% (inactive); for `CCOc1cc(CN2CCSCC2)ccc1O`, -8.12% (inactive).
The same measure, in the same setting: the value for `Cc1cc(C)cc(OCC(O)CN2C(=O)NC(C)(C)C2=O)c1` (stereo not given) was 2.01% (inactive); that for `O=C(NC1CCCCCCC1)c1ccc(CNc2c(N3CCOCC3)c(=O)c2=O)cc1` was 1.56% (inactive).
The same measure, in the same setting: for `COC(=O)C1=C(O)CSC1=Nc1cccc(C(F)(F)F)c1` the value was -1.75% (inactive); for `COc1cccc(C2c3c(oc4cc(C)c(C)cc4c3=O)C(=O)N2CCCN(C)C)c1` (stereo not given), -8.88% (inactive); for `CCOC(=O)c1ccc(NC(=O)NCCN2CCCCC2)cc1`, -0.03% (inactive).
Consider `COc1ccc(-c2nnc3ccc(SCC(=O)N4CCCC4)nn23)cc1`, for which the growth inhibition was 3.94% (inactive).
As to `CC(=O)c1cc(F)c(N2CCN(CCC#N)CC2)cc1C`, the growth inhibition was -3.07% (inactive).
Take `COc1ccc(-n2c(Cn3c(=O)sc4ccccc43)nnc2SCC(=O)N2CCOCC2)cc1`: the growth inhibition was -0.33% (inactive).
As for `CCOC(=O)c1c(NC(=O)c2cc(C3CC3)on2)sc2c1CCCC2`, the growth inhibition was -9.14% (inactive).
On to `CCOc1ccccc1C(=O)Nc1nnc(C(C)C)s1`, for which the growth inhibition was 3% (inactive).
For the compound `COc1ccccc1N1CCN(C(=O)CCCC2=NS(=O)(=O)c3ccccc3N2)CC1`, the growth inhibition is 0.08% (inactive).
As to `O=C(O)CC1C(=O)NCCN1Cc1ccc(F)c(F)c1` (stereo not given), the growth inhibition was -11.2% (inactive).
Consider `CCc1ccccc1S(=O)(=O)Cc1ccc(C(=O)NC(C)C)o1`, for which the growth inhibition was -2.43% (inactive).
On the same count and under the same terms, the value for `Cc1cc(Nc2ccc(Br)c(C)c2)n2nc(C)nc2n1` was -8.54% (inactive); that for `O=C(O)CCc1ccc(-c2cccs2)n1NC(=O)c1ccc(Cl)cc1` was -6.03% (inactive).
Still for that read-out and setting: for `CCC(=O)N1CC2(C)CN(C(=O)CC)CC(C)(C1)C2` the value was -6.27% (inactive); for `O=C(Cc1cc(=O)[nH]c(=O)[nH]1)N1CCN(C(=O)c2ccco2)CC1`, -10.2% (inactive).
Still for that read-out and setting: for `CCCCc1ccc(Nc2ncnc3nc[nH]c23)cc1` the value was -6.71% (inactive); for `O=C1c2ccccc2C(O)N1c1ccc(Cl)cc1` (stereo not given), -8.19% (inactive); for `CN(C)c1ccc(C2N3CC4(C)CN2CC(C)(C3)C4O)cc1` (stereo not given), -21.5% (inactive).
`COc1cc2c(c(O)c1OC)C(=O)C(OC)CCC2` (stereo not given): the growth inhibition is 0.06% (inactive).
Take `CCCC(=O)NCCCc1nc2ccccc2[nH]1`: the growth inhibition is -8.81% (inactive).
Same read-out and setting: the value for `COc1cc(OC)cc(OCC(O)Cn2cnc3cc(C)c(C)cc32)c1` (stereo not given) was -4.53% (inactive).
With `CCCc1cc(C(=O)NCc2ccc(OC)cc2)no1`, the growth inhibition is -7.46% (inactive).
Still for that read-out and setting: for `O=C(NCCCN1CCCC1=O)c1ccccc1NS(=O)(=O)c1ccc(F)cc1` the value was -7.5% (inactive); for `CCc1nnc(NC(=O)c2ccc(S(=O)(=O)N3CCOCC3)cc2)s1`, -10.4% (inactive).
On the same count and under the same terms, the value for `COc1cccc(C(c2sc3ncnn3c2O)N2CCc3ccccc3C2)c1` (stereo not given) was -0.12% (inactive); that for `COc1cccc(-n2c(Cc3cc(=O)[nH]c(=O)[nH]3)nnc2SCC(=O)N2CCCCCC2)c1` was -10.1% (inactive).
On to `Cn1c(CSc2nc3ccccc3s2)n[nH]c1=S`, for which the growth inhibition was -6.41% (inactive).
Turning to `O=C(CN1CCOCC1)Nc1cc(Cl)ccc1Cl`, the growth inhibition is -13.4% (inactive).
Same read-out and setting: the value for `CC(=O)N1CCc2c(sc(NC(=O)CN3C(=O)CCC3=O)c2C(N)=O)C1` was -11.6% (inactive).
The same measure, in the same setting: the value for `Cc1cc(Nc2ccc(F)cc2C)n2ncnc2n1` was -3.29% (inactive); that for `COc1ccccc1CNC(=O)CS(=O)Cc1nc(-c2ccccc2C)oc1C` (stereo not given) was -4.17% (inactive); that for `Cc1nc2sc(C(c3ccccc3)N3CCN(CCO)CC3)c(O)n2n1` (stereo not given) was -5.65% (inactive).
Same read-out and setting: for `CC1(C)Cc2c(C#N)c(NCCCO)nc(-c3ccccc3)c2CO1` the value was -7.54% (inactive); for `CN1CCc2c(sc(NC(=O)c3ccc(S(=O)(=O)N4CCOCC4)cc3)c2C(N)=O)C1`, -5.07% (inactive).
As to `COc1ccc(C)c(S(=O)(=O)Nc2ccc(OCC(=O)O)cc2)c1`, the growth inhibition is 2.53% (inactive).

The nature of the next assay: Restrictive medium S. cerevisiae growth inhibition, OD615, pilot screen of yeast lifespan reduction project, restrictive growth control (AID 706;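 active = growth inhibition above a set limit, 3 SD over mean compound inhibition, in both replicates, cut at about 43% in these data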;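 also: modified DeaD lifespan yeast strain shifted to restrictive glucose medium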). Particulars: OD615, 48 h, at 10 µM, active compounds read high. Summed up:
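Material: engineered S. cerevisiae DeaD strain / Medium: glucose-based CSMM-D restrictive medium / Compound: single dose of 10 µM compound final, 0.25% DMSO / Timing: 4 h pre-incubation, 48 h exposure at 30 °C / Technique: OD615 absorbance reading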
For `Cn1c2ccc(CC(=O)O)cc2c2cc(CC(=O)O)ccc21`, the growth inhibition is -12.4% (inactive).
On the same count and under the same terms, the value for `CS(=O)(=O)N1CCN(c2nc(-c3ccccc3)cs2)CC1` was 3.18% (inactive); that for `CCOc1cc(CN2CCSCC2)ccc1O` was -9.94% (inactive); that for `Cc1cc(C)cc(OCC(O)CN2C(=O)NC(C)(C)C2=O)c1` (stereo not given) was 2.59% (inactive).
On the same count and under the same terms, for `O=C(NC1CCCCCCC1)c1ccc(CNc2c(N3CCOCC3)c(=O)c2=O)cc1` the value was 8.42% (inactive); for `COC(=O)C1=C(O)CSC1=Nc1cccc(C(F)(F)F)c1`, 8.3% (inactive).
As to `COc1cccc(C2c3c(oc4cc(C)c(C)cc4c3=O)C(=O)N2CCCN(C)C)c1` (stereo not given), the growth inhibition was 0.12% (inactive).
Turning to `CCOC(=O)c1ccc(NC(=O)NCCN2CCCCC2)cc1`, the growth inhibition was -4.93% (inactive).
Turning to `COc1ccc(-c2nnc3ccc(SCC(=O)N4CCCC4)nn23)cc1`, the growth inhibition was 1.08% (inactive).
The same measure, in the same setting: the value for `CC(=O)c1cc(F)c(N2CCN(CCC#N)CC2)cc1C` was -19.6% (inactive).
Same read-out and setting: the value for `COc1ccc(-n2c(Cn3c(=O)sc4ccccc43)nnc2SCC(=O)N2CCOCC2)cc1` was 7.95% (inactive); that for `CCOC(=O)c1c(NC(=O)c2cc(C3CC3)on2)sc2c1CCCC2` was 0.505% (inactive); that for `CCOc1ccccc1C(=O)Nc1nnc(C(C)C)s1` was -2.61% (inactive).
As to `COc1ccccc1N1CCN(C(=O)CCCC2=NS(=O)(=O)c3ccccc3N2)CC1`, the growth inhibition is -12.7% (inactive).
Same read-out and setting: the value for `O=C(O)CC1C(=O)NCCN1Cc1ccc(F)c(F)c1` (stereo not given) was 3.21% (inactive).
On the same count and under the same terms, the value for `CCc1ccccc1S(=O)(=O)Cc1ccc(C(=O)NC(C)C)o1` was -2.4% (inactive); that for `Cc1cc(Nc2ccc(Br)c(C)c2)n2nc(C)nc2n1` was 4.61% (inactive); that for `O=C(O)CCc1ccc(-c2cccs2)n1NC(=O)c1ccc(Cl)cc1` was -14.6% (inactive).
On to `CCC(=O)N1CC2(C)CN(C(=O)CC)CC(C)(C1)C2`, for which the growth inhibition was -24.9% (inactive).
For `O=C(Cc1cc(=O)[nH]c(=O)[nH]1)N1CCN(C(=O)c2ccco2)CC1`, the growth inhibition is -26.6% (inactive).
On the same count and under the same terms, the value for `CCCCc1ccc(Nc2ncnc3nc[nH]c23)cc1` was 22.7% (inactive); that for `O=C1c2ccccc2C(O)N1c1ccc(Cl)cc1` (stereo not given) was -7.83% (inactive); that for `CN(C)c1ccc(C2N3CC4(C)CN2CC(C)(C3)C4O)cc1` (stereo not given) was -10.9% (inactive).
On the same count and under the same terms, for `COc1cc2c(c(O)c1OC)C(=O)C(OC)CCC2` (stereo not given) the value was -2.16% (inactive); for `CCCC(=O)NCCCc1nc2ccccc2[nH]1`, -14.7% (inactive); for `COc1cc(OC)cc(OCC(O)Cn2cnc3cc(C)c(C)cc32)c1` (stereo not given), -8.79% (inactive).
For the compound `CCCc1cc(C(=O)NCc2ccc(OC)cc2)no1`, the growth inhibition was 18.4% (inactive).
Still for that read-out and setting: the value for `O=C(NCCCN1CCCC1=O)c1ccccc1NS(=O)(=O)c1ccc(F)cc1` was -22% (inactive); that for `CCc1nnc(NC(=O)c2ccc(S(=O)(=O)N3CCOCC3)cc2)s1` was -20.2% (inactive); that for `COc1cccc(C(c2sc3ncnn3c2O)N2CCc3ccccc3C2)c1` (stereo not given) was 2.29% (inactive).
The same measure, in the same setting: the value for `COc1cccc(-n2c(Cc3cc(=O)[nH]c(=O)[nH]3)nnc2SCC(=O)N2CCCCCC2)c1` was -12.1% (inactive); that for `Cn1c(CSc2nc3ccccc3s2)n[nH]c1=S` was 1.9% (inactive); that for `O=C(CN1CCOCC1)Nc1cc(Cl)ccc1Cl` was -2.5% (inactive).
Regarding `CC(=O)N1CCc2c(sc(NC(=O)CN3C(=O)CCC3=O)c2C(N)=O)C1`, the growth inhibition is -14.8% (inactive).
On the same count and under the same terms, for `Cc1cc(Nc2ccc(F)cc2C)n2ncnc2n1` the value was -0.445% (inactive); for `COc1ccccc1CNC(=O)CS(=O)Cc1nc(-c2ccccc2C)oc1C` (stereo not given), 12.7% (inactive).
The same measure, in the same setting: for `Cc1nc2sc(C(c3ccccc3)N3CCN(CCO)CC3)c(O)n2n1` (stereo not given) the value was -2.6% (inactive); for `CC1(C)Cc2c(C#N)c(NCCCO)nc(-c3ccccc3)c2CO1`, -20.9% (inactive).
For the compound `CN1CCc2c(sc(NC(=O)c3ccc(S(=O)(=O)N4CCOCC4)cc3)c2C(N)=O)C1`, the growth inhibition is -4.6% (inactive).
`COc1ccc(C)c(S(=O)(=O)Nc2ccc(OCC(=O)O)cc2)c1`: the growth inhibition is -4.93% (inactive).
